Read-outs that look alike come from different tables or passages of the source.

This is an account of results in PMC5308454 (MedChemComm, 2016).

The subject of experiment [1] is DU-145 (prostate). As to conditions: read-out: GI50 SRB assay DU-145; ref [13]; cited from earlier work.
In experiment [2] the test system is SK-OV-3. The note with it: read-out: GI50 SRB assay SK-OV-3; ref [13]; cited from earlier work.
Experiment [3] concerns NCI-H460. As to conditions: read-out: GI50 SRB assay NCI-H460; ref [13]; cited from earlier work. A general note: The SRB assay estimates cell density from bound dye.
Experiment [4] deals with tubulin. The note with it: read-out: Inhibition of tubulin polymerization IC50; ref [73]; cited from earlier work.
In experiment [5] the test system is MCF7-luc-GFP-mCherry breast tumor. The experiment can be described thus: Histological. In kind it is in vivo, SCID mice. The note with it: 120 mg/kg; 48 h post treatment. Put shortly: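 The same MCF7-luc-GFP-mCherry tumour-bearing SCID mice were dosed ip at 120 mg/kg, or with saline. After the 48 h BLI session they were sacrificed and the tumours excised. Tumour cross-sections were stained with H&E, and necrotic (pink) regions were scored against viable (purple) regions relative to the saline control.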

Experiment [6] shares this test system. As to the kind of experiment: Dynamic bioluminescence imaging. It is filed as in vivo, SCID mice. As to conditions: for Reduction in bioluminescence as compared to baseline or saline control: 4 h after injection, p<0.05.
Experiment [7] has as its system tubulin. As to the kind of experiment: Inhibition of tubulin polymerization. In kind it is biochemical. As to conditions: read-out: Inhibition of tubulin polymerization IC50; ± SD.
Experiment [8] has as its system NCI-H460. The experiment can be described thus: SRB cytotoxicity assay, NCI-H460. In kind it is cell-based, human. As to conditions: read-out: GI50 SRB assay NCI-H460; average of n ≥ 3 independent determinations.
Experiment [9] deals with DU-145 (prostate). As to the kind of experiment: SRB cytotoxicity assay, DU-145. It is filed as cell-based, human. As to conditions: read-out: GI50 SRB assay DU-145; average of n ≥ 3 independent determinations.
The subject of experiment [10] is SK-OV-3. The experiment can be described thus: SRB cytotoxicity assay, SK-OV-3. The note with it: read-out: GI50 SRB assay SK-OV-3; average of n ≥ 3 independent determinations. It is filed as cell-based, human.

A word on the GI50: it is the concentration that inhibits growth by half. For the compound `COc1ccc(/C=C\c2cc(OC)c(OC)c(OC)c2)cc1O` [CA4, combretastatin A-4], the GI50 with DU-145 (prostate) [1] is 6.02 nM; with SK-OV-3 [2] it was 5.06 nM; with NCI-H460 [3], 5 nM.

The IC50 is the point on the concentration scale where inhibition reaches its midpoint. Regarding `COc1ccc(/C=C\c2cc(OC)c(OC)c(OC)c2)cc1OP(=O)(O)O` [CA4P, Combretastatin A-4P], the IC50 in the experiment on tubulin [4] was > 20000 nM. Further, the “Tumor necrosis (H&E) as compared with saline control” value in experiment [5] is on record as “much more extensive necrosis”. In addition, the “Reduction in bioluminescence as compared to baseline or saline control” value in experiment [6] (120 mg/kg ip single dose) was “approximately 80%”.

With `COc1cc(/C2=C/CCCCc3c2ccc(OC)c3OP(=O)([O-])[O-])cc(OC)c1OC.[Na+].[Na+]` [Compound 24], in experiment [5], the “Tumor necrosis (H&E) as compared with saline control” value is “much more extensive necrosis”. Moreover, the “Bioluminescence intensity at 24 and 48 h versus baseline” value in experiment [6] (120 mg/kg ip single dose, 24 and 48 h, p<0.005) is “remained significantly below baseline values”. Besides, the “Reduction in bioluminescence as compared to baseline or saline control” value in experiment [6] (120 mg/kg ip single dose) is listed as “approximately 80%”. The “Vascular shutdown evidenced by bioluminescence imaging” value in [6] (120 mg/kg, 4 h post administration, effect continued at 24 and 48 h) is “significant vascular shutdown”.

For the compound `COc1ccc2c(c1O)CCCC=C2c1cc(OC)c(OC)c(OC)c1` [KGP18], in the experiment on tubulin [7], the IC50 turned out to be 1400 nM. Besides, the results for the GI50 with NCI-H460 [8], in the experiment on DU-145 (prostate) [9] and with SK-OV-3 [10] were 0.0418 nM, 0.0249 nM and 0.0543 nM, respectively.
